Here are results for 17 sequences from PMC3308013 (Journal of Immunology (Baltimore, Md. : 1950), 2011).

The target in experiment [1] is H-2 Db (Mus musculus, UniProt P01899). Put plainly: MHC peptide binding competition assay, purified H-2 Db. The method, boiled down:
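Peptides radiolabelled by chloramine T; 1–10 nM label co-incubated at room temperature for 2 d with 1 μM to 1 nM purified H-2 Db, 1–3 μM human β2-microglobulin and protease inhibitors. Complexes captured on 28-14-8s Ab-coated plates; bound cpm counted. Test peptide at six concentrations over a 100,000-fold range, ≥3 independent assays; IC50 = concentration giving 50% inhibition of label binding.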

Experiment [2] deals with H-2 Kb (Mus musculus, UniProt P01901). Put plainly: MHC peptide binding competition assay, purified H-2 Kb.

pIC50: −log10 of the molar value. Where no end group is shown, it is not given here.

As a reminder, the pIC50 is the IC50 on a negative log10 scale, so that one unit is a factor of ten. Low readings indicate a high IC50, high ones a low IC50.

H-2 Db, sequence (P01899 25-362): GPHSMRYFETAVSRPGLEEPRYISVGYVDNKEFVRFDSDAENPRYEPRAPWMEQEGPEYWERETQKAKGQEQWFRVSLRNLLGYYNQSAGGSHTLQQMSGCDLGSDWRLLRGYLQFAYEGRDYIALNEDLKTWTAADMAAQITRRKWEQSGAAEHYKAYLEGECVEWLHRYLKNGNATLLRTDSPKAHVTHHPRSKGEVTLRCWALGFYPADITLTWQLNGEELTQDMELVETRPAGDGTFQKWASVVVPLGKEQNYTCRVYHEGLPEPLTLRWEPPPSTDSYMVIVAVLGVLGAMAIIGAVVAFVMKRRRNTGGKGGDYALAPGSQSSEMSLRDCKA
H-2 Db, sequence (P61769 21-119, further chain): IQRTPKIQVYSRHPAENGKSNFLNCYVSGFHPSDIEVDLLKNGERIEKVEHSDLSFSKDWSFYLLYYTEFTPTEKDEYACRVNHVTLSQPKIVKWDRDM
H-2 Kb, sequence (P01901 22-369): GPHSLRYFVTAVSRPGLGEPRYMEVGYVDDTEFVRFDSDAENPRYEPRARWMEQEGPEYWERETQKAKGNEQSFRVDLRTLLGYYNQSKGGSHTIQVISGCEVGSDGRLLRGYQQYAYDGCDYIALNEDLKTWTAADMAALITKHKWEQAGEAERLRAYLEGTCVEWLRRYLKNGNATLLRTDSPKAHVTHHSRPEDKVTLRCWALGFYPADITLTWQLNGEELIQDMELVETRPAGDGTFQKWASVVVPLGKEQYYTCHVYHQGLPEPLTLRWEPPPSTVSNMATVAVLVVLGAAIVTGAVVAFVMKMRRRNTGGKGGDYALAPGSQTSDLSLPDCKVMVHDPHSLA
H-2 Kb, sequence (P61769 21-119 partner): as the sequence (P61769 21-119, further chain) above

With AAIENYVRF [AAIENYVRF], the pIC50 in experiment [1] was 7.42. On the same count and under the same terms, to AVCINNTFL [AVCINNTFL] belongs 6.35. In experiment [1], FAFVNAAHA [FAFVNAAHA] gave a pIC50 of 8.31. In experiment [1], FGLLNYALV [FGLLNYALV] had a pIC50 of 9.00. With FLPRLGTEL [FLPRLGTEL], the negative-log IC50 (pIC50) in experiment [1] is 5.52. The sequence GAINFINL [GAINFINL] gave a pIC50 in experiment [2] of 8.21. In the case of GAMRAVVPI [GAMRAVVPI], the pIC50 in experiment [1] was 6.30. Sequence INNTFLHL [INNTFLHL] showed a negative logarithm of the IC50 (pIC50) in experiment [2] of 8.70. For the sequence LAVVLWSLL [LAVVLWSLL], the pIC50 in experiment [1] was 5.56. With LGYAYINS [LGYAYINS], in experiment [2], the pIC50 is 8.00. In experiment [2], QTFDFGRL [QTFDFGRL] had a negative-log IC50 (pIC50) of 8.68.

With SARMLGDVM [SARMLGDVM], the pIC50 in experiment [1] was 5.04. In experiment [2], SFYRFLFA [SFYRFLFA] showed a negative-log IC50 (pIC50) of 7.19. Consider WMKMNQTLL [WMKMNQTLL], for which the pIC50 in experiment [1] is 6.88. Still for that read-out and setting: to YQPLLSNTL [YQPLLSNTL] belongs 5.29. Regarding YRFLFAFL [YRFLFAFL], the pIC50 in experiment [2] is 8.27. YSVENVGLL [YSVENVGLL] gave a negative-log IC50 (pIC50) in experiment [1] of 8.72.
